Assay: Displacement of [3H]RX821002 from alpha2 adrenoceptor in human prefrontal cortex neural membrane
Type: tissue-based
Summary of the method: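 Postmortem human PFC P2 membranes (homogenized in 5 mM Tris–HCl pH 7.4, 1 mM MgCl2, 0.25 M sucrose; stored at −70 °C) incubated in 50 mM Tris–HCl pH 7.5 with 1 nM [3H]RX821002 and competitor (10 concentrations) 30 min at 25 °C. Bound ligand separated by GF/C filtration and counted by scintillation. Non-specific binding with 10^-5 M adrenaline. Ki by one-site nonlinear regression, expressed as pKi.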

Row | Structure (SMILES) | pKi
1 | COC1(C2=NCCN2)COc2ccccc2O1 (stereo unspecified) | 9.04
2 | N=C(N)Oc1ccc2c(c1)CCCC2 | 5.35
3 | Cc1ccc(OC(=N)N)cc1 | 5.09
4 | N=C(N)Nc1ccc2c(c1)CCCC2 | 7.11
5 | N=C(N)Oc1ccc2c(c1)CCC2 | 5.27
6 | N=C(N)Oc1ccc(Sc2ccc(O)cc2)cc1 | 4.94
7 | N=C(N)Oc1ccc(Cc2ccc(OC(=N)N)cc2)cc1 | 5.4
8 | N=C(N)Oc1ccc(Cc2ccc(O)cc2)cc1 | 4.98
9 | N=C(N)Oc1ccc(Oc2ccc(O)cc2)cc1 | 4.49
10 | N=C(N)Oc1ccc(Sc2ccc(OC(=N)N)cc2)cc1 | 5.1
11 | N=C(N)Oc1ccc(Oc2ccc(OC(=N)N)cc2)cc1 | 4.72

Source: ChEMBL document CHEMBL1156729, “Novel synthesis and pharmacological evaluation as alpha2-adrenoceptor ligands of O-phenylisouronium salts” (Bioorg Med Chem, 2008)
